Experimental data as given in article PMC7669533 (International Journal of Nanomedicine, 2020).
Ends that are not written are not given here.

Biological target: recombinant human VEGFR-2 (Homo sapiens, UniProt P35968)
Test: SPR binding affinity to immobilized VEGFR-2
Procedure, shortened: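 Recombinant human receptor protein amine-coupled to a CM5 chip. Test peptides diluted in HBS-EP buffer and flowed over the surface at 0.0156, 0.03125, 0.0625, 0.125 and 0.25 μM, with resonance unit changes recorded. Response curves were fitted to a 1:1 Langmuir binding model to give the equilibrium dissociation constant KD.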

Sequence of recombinant human VEGFR-2 (P35968 20-1356): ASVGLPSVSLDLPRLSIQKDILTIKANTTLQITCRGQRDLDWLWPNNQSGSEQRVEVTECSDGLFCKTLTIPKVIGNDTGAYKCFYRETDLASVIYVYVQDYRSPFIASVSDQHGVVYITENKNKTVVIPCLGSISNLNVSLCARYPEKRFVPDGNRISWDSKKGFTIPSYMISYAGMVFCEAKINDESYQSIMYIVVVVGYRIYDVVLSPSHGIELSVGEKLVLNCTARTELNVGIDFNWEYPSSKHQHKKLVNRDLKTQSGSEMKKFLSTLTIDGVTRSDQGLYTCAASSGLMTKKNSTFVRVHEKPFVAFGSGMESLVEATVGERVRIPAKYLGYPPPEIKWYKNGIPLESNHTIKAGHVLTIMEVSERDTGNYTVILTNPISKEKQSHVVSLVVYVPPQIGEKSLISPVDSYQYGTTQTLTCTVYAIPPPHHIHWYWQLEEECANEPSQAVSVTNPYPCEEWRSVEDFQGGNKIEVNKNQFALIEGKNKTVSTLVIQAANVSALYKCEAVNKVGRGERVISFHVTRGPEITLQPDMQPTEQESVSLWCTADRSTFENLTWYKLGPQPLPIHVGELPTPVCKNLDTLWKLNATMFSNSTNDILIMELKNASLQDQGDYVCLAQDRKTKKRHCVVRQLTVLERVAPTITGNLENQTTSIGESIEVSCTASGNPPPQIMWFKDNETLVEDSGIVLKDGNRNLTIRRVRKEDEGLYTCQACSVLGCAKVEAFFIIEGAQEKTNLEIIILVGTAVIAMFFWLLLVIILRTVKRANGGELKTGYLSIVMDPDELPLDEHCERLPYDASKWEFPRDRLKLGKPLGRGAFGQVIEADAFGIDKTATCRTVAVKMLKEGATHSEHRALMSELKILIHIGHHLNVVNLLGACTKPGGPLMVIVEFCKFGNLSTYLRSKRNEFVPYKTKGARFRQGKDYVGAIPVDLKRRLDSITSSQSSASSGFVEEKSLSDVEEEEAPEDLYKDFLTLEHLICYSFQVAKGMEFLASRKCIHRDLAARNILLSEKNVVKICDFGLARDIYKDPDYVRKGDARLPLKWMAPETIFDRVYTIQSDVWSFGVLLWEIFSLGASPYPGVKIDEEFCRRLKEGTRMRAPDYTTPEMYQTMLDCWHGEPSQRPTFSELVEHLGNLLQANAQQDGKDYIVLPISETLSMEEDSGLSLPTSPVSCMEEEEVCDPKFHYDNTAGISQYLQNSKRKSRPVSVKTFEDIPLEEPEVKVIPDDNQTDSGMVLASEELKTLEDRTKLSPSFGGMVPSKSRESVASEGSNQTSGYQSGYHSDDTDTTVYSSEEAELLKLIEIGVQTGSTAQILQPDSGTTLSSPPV

Compound	Kd
ATWLPPRC [AT7]	283 nM
CC(C)C[C@H](NC(=O)[C@H](Cc1c[nH]c2ccccc12)NC(=O)[C@@H](NC(=O)[C@H](C)NC(=O)[C@H](CS)NC(=O)[C@H](CCCNC(=N)N)NC(=O)[C@H](CCCNC(=N)N)NC(=O)[C@H](CCCNC(=N)N)NC(=O)[C@H](CCC(N)=O)NC(=O)[C@H](CCCNC(=N)N)NC(=O)[C@H](CCCNC(=N)N)NC(=O)[C@H](CCCCN)NC(=O)[C@H](CCCCN)NC(=O)[C@@H](N)CCCNC(=N)N)[C@@H](C)O)C(=O)N1CCC[C@H]1C(=O)N1CCC[C@H]1C(=O)N[C@@H](CCCNC(=N)N)C(=O)O [TAT-AT7]	22.8 nM
